The results in this text go back to paper PMC9924909 (Brain, 2022).

Values joined by “and” are separate entries in the source; they are usually repeats but may differ in a detail not shown here. Equal entries are not always repeated.

The subject of one assay is glucosylceramide. In words: Glucosylceramide concentration in plasma and CSF, LEAP trial. The assay is classed as in vivo, human. The procedure, abridged:
(§1)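 CSF collected by lumbar puncture at baseline and Weeks 1, 4, 26, 52; plasma at baseline and Weeks 1, 4, 12, 26, 39, 52. Dosing was oral test compound 15 mg once daily with maintenance IV enzyme replacement. LLOQ: glucosylceramide 0.1 μg/ml plasma, 2.0 ng/ml CSF; glucosylsphingosine 5.0 ng/ml plasma, 5 pg/ml CSF. Change from baseline summarised as median percentage with interquartile range and 95% CI.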

In a further assay the test system is glucosylsphingosine. In words: Glucosylsphingosine concentration in plasma and CSF, LEAP trial. Format: in vivo, human. The procedure, abridged:
as §1

Where [1] appears, read: baseline to Week 52, 11 patients.
The mark [2] stands for this setting: individual patients, baseline to Week 52.

Turning to `CC(C)(NC(=O)O[C@@H]1CN2CCC1CC2)c1csc(-c2ccc(F)cc2)n1` [Venglustat], in the assay with glucosylceramide (setting [1]), the “median glucosylceramide reduction in CSF” value worked out at 81% and the “median glucosylceramide reduction in plasma” value is given as 78%. Also, in the assay with glucosylceramide (setting [2]), the “Glucosylceramide concentration, CSF, Change” value was −4.04 ng/ml and −4.95 ng/ml and −8.95 ng/ml and +1.64 ng/ml and −4.17 ng/ml and −4.7 ng/ml and −3.32 ng/ml and −3.53 ng/ml and −7.02 ng/ml and −13.3 ng/ml; the “Glucosylceramide concentration, CSF, Percentage change” value is −80.2% and −83.2% and −80.6% and +37.1% and −80.7% and −82.5% and −47.4% and −77.9% and −76.9% and −87.5% and −93%; the “Glucosylceramide concentration, Plasma, Change” value was −4.31 μg/ml and −5.49 μg/ml and −4.7 μg/ml and +1.14 μg/ml and −3.97 μg/ml and −2.24 μg/ml and −5.31 μg/ml and −4.19 μg/ml and −3.68 μg/ml and −6.69 μg/ml; the “Glucosylceramide concentration, Plasma, Percentage change” value was −82.5% and −78.4% and −71.6% and +13.7% and −78.2% and −85.9% and −45.8% and −84% and −80.3% and −77% and −85.1%. Further, in the assay on glucosylsphingosine (setting [1]), the “median glucosylsphingosine reduction in CSF” value is given as 70% and the “median glucosylsphingosine reduction in plasma” value worked out at 56%. Also, in the assay with glucosylsphingosine (setting [2]), the “Glucosylsphingosine concentration, CSF, Change” value was −72 pg/ml and −23.2 pg/ml and −30.2 pg/ml and +75.8 pg/ml and −15.75 pg/ml and −53.5 pg/ml and −9.8 pg/ml and −14.3 pg/ml and −17.3 pg/ml and −32.7 pg/ml and −35.7 pg/ml; the “Glucosylsphingosine concentration, CSF, Percentage change” value was −72% and −48% and −44.7% and +313.2% and −69.7% and −95.5% and −46% and −71.1% and −87.4% and −75.7% and −70.3%; the “Glucosylsphingosine concentration, Plasma, Change” value is −3.2 ng/ml and −18.9 ng/ml and −33 ng/ml and +69 ng/ml and −3.79 ng/ml and −22.5 ng/ml and −6.28 ng/ml and −8.67 ng/ml and −8.07 ng/ml and −4.5 ng/ml and −31.3 ng/ml; the “Glucosylsphingosine concentration, Plasma, Percentage change” value is −56.1% and −50.7% and −41.4% and +43.4% and −60.3% and −57.8% and −71.5% and −59.8% and −47.8% and −23.3% and −64%.
